pEC50: −log10 of the molar value. The source made the active and inactive calls. The rule behind the calls is not given here. Where a SMILES comes first, the peptide text is derived from it. [ ]: non-standard residue; d: D form. The star is where a group is joined. Palmitoyl = CCCCCCCCCCCCCCCC(=O)*; βAla = NCCC(=O)O
How the values were obtained:
[1] = test system: Middle East respiratory syndrome-related coronavirus; assay: Binding affinity to MERS-CoV spike protein synthetic peptide HR1P at 75 uM incubated for 30 mins by Coomassie blue R250 staining based native polyacrylamide gel electrophoresis method
Outline: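 Equimolar mix with HR1P (150 μM each) in 10 mM phosphate pH 7.4, 30 min at 25 °C; diluted 1:1 in β-alanine–formic acid sample buffer, run on 15% β-alanine–formic acid gel at pH 3.4 (90 V then 150 V, 2.5 h); Coomassie R250 stain.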

[2] = Cytotoxicity in human TZM-bl cells; assay type: cell-based
[3] = Inhibition of MERS-CoV spike protein-mediated cell-cell fusion in 293T/MERS/EGPF cells assessed as reduction in cell fusion incubated for 4 hrs by inverted fluorescence microscopy; assay type: cell-based, Middle East respiratory syndrome-related coronavirus
Outline: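 Huh-7 cells expressing DPP4 plated 5 × 10^4/well, 5 h at 37 °C; serially diluted peptide added, then 293T cells carrying MERS-CoV S and EGFP (or EGFP-only control cells), 1 × 10^4/well. After 4 h coculture at 37 °C, fused and unfused effector cells counted by fluorescence microscopy.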

[4] = target: Hemagglutinin (Influenza A virus (A/Puerto Rico/8/1934(H1N1))) (UniProt P03452); assay: Inhibition of Influenza A virus (A/Puerto Rico/8/1934(H1N1)) Hemagglutinin 1-induced aggregation of chicken erythrocytes at 0.05 to 100 uM
Rattus norvegicus [5] = assay: MRT (0 to t) in Sprague-Dawley rat at 5 mg/kg, iv administered as single dose by LC-MS/MS analysis; assay type: ADME, organism-based; details: in vivo
Influenza A virus [6] = assay: Binding affinity to influenza A virus hemagglutinin 2 synthetic peptide N66 at pH 5 by sedimentation velocity analysis
Outline: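 Complexes at 150 μM final: with HR1P 30 min at 25 °C in 10 mM phosphate pH 7.4; with N66 30 min at 30 °C in sodium acetate/phosphate/NaCl pH 5.0. Sedimentation velocity at 280 nm, 3000 then 60000 rpm, 25 °C; c(s) distribution and molecular weight derived.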

Influenza A virus [7] = assay: Inhibition of influenza A virus infected in MDCK cells assessed as inhibition of viral load treated with compound at 0 to 10 hrs post-infection by RT-qPCR method based time of addition assay; assay type: functional
Outline: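 MDCK cells (2.0 × 10^5/well) washed with PBS, virus adsorbed (MOI 0.05) 60 min at 4 °C, washed, then compound present only during 0–10, 0–2, 2–5, 5–8 or 8–10 h postinfection; cultured in fresh medium to 10 h, total RNA extracted, viral load by absolute one-step RT-qPCR; triplicate, versus PBS control.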

Rattus norvegicus [8] = assay: Volume of distribution at steady state in Sprague-Dawley rat at 5 mg/kg, iv administered as single dose by LC-MS/MS analysis; assay type: ADME, organism-based; details: in vivo

Chain of Hemagglutinin (Influenza A virus (A/Puerto Rico/8/1934(H1N1))) (P03452 whole entry): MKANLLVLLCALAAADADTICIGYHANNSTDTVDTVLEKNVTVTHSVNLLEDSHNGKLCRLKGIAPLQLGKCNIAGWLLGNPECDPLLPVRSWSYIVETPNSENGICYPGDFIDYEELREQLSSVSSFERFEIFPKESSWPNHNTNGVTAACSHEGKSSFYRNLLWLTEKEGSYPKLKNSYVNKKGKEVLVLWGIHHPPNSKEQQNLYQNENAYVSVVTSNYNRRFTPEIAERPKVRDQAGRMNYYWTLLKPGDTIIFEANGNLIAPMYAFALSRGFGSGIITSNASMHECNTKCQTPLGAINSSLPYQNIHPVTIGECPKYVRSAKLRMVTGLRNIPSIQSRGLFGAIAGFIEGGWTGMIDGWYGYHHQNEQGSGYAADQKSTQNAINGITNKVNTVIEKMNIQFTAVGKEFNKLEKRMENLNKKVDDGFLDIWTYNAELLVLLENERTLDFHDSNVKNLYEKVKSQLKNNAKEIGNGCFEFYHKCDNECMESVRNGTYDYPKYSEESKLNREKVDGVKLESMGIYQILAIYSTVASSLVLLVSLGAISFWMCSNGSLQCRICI

Compound: CCCCCCCCCCCCCCCC(=O)NCCCC[C@H](NC(=O)CCNC(=O)[C@H](CCCCN)NC(=O)[C@H](CCCCN)NC(=O)[C@H](CCC(N)=O)NC(=O)[C@@H](NC(=O)[C@H](CCC(=O)O)NC(=O)[C@H](CCC(=O)O)NC(=O)[C@@H](NC(=O)[C@H](CCCCN)NC(=O)[C@H](CCCCN)NC(=O)[C@H](CCC(N)=O)NC(=O)[C@@H](NC(=O)[C@H](CCC(=O)O)NC(=O)[C@H](CCC(=O)O)NC(=O)[C@@H](NC(=O)[C@H](CCCCN)NC(=O)[C@H](CCCCN)NC(=O)[C@H](CCC(N)=O)NC(=O)[C@@H](NC(=O)[C@H](CCC(=O)O)NC(=O)[C@H](CCC(=O)O)NC(=O)[C@@H](NC(=O)[C@H](CCCCN)NC(=O)[C@H](CCCCN)NC(=O)[C@H](CCC(N)=O)NC(=O)[C@@H](NC(=O)[C@H](CCC(=O)O)NC(=O)[C@H](CCC(=O)O)NC(=O)[C@@H](NC(=O)[C@H](CCCCN)NC(=O)[C@H](CCCCN)NC(=O)[C@H](CCC(N)=O)NC(=O)[C@@H](NC(=O)[C@H](CCC(=O)O)NC(=O)[C@H](CCC(=O)O)NC(=O)[C@@H](NC(C)=O)[C@@H](C)CC)[C@@H](C)CC)[C@@H](C)CC)[C@@H](C)CC)[C@@H](C)CC)[C@@H](C)CC)[C@@H](C)CC)[C@@H](C)CC)[C@@H](C)CC)[C@@H](C)CC)C(N)=O (Ac-IEEIQKKIEEIQKKIEEIQKKIEEIQKKIEEIQKK[βAla]K(Palmitoyl)-NH2)
- Activity [1]: Active
- CC50 [2]: > 100000 nM
- pEC50 [3]: 6.96
- inhibition [4]: inactive
- MRT(t) (Rattus norvegicus [5]): 4.1 h
- Activity (Influenza A virus [6]): Active
- inhibition (INH) (Influenza A virus [7]): 60%
- Vdss (Rattus norvegicus [8]): 0.1978 L/kg
